Measured values from ChEMBL document CHEMBL3124900, “Discovery and early clinical evaluation of BMS-605339, a potent and orally efficacious tripeptidic acylsulfonamide NS3 protease inhibitor for the treatment of hepatitis C virus infection” (J Med Chem, 2014).

Tests used:
[1] = (§1) AUC in intraduodenally dosed Sprague-Dawley rat plasma measured over 4 hrs by LC/MS/MS analysis; type: ADME, organism-based; design: time < 4 hr, route intraduodenal; conditions: Sprague-Dawley, plasma
Procedure, shortened: (§2)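 Abbreviated rat screen: surgically prepared rats were dosed intraduodenally. Plasma was sampled over 4 h, and liver was collected at the 4 h end point. Plasma was precipitated with two volumes of ACN plus internal standard. Liver was weighed and homogenized in 2 volumes of 20% Hanks buffered salt solution/80% ACN. Both were quantified by LC/MS/MS.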

[2] = Cytotoxicity against human HuH7 cells; type: cell-based; conditions: Huh-7 cells
[3] = Oral bioavailability in Sprague-Dawley rat at 15 mg/kg administered via gavage by LC/MS/MS analysis; type: ADME, organism-based; conditions: in vivo
[4] = AUC in Sprague-Dawley rat at 15 mg/kg, po administered via gavage by LC/MS/MS analysis; type: ADME, organism-based; design: dose 15 mg/kg, route oral; conditions: plasma
[5] = Whole body plasma clearance in Sprague-Dawley rat at 5 mg/kg, iv by LC/MS/MS analysis; type: ADME, organism-based; design: dose 5 mg/kg, route intravenous
[6] = Inhibition of Hepatitis C virus genotype 1a H77 recombinant NS3/4A protease expressed in Escherichia coli BL21 (DE3) cell using Ac-Asp-Glu-Asp(EDANS)-Glu-Glu-Abu[C(O)-O]-Ala-Ser-Lys(DABCYL)-NH2 as substrate by FRET assay; design: species or system Hepatitis C virus (isolate H77)
Liver = experiment: Drug uptake in intraduodenally dosed Sprague-Dawley rat liver measured per gm of tissue over 4 hrs by LC/MS/MS analysis; type: ADME, organism-based; conditions: in vivo, other; procedure, shortened: as §2
[7] = Apparent terminal half life in Sprague-Dawley rat at 5 mg/kg, iv by LC/MS/MS analysis; type: ADME, organism-based; design: dose 5 mg/kg, route intravenous; conditions: in vivo, read-out: betat1/2(app) (converted)
Hepatitis C virus = experiment: Antiviral activity against Hepatitis C virus genotype 1b Con1 after 4 days by cell-based replicon assay; type: functional, organism-based, Hepacivirus hominis; conditions: isolate Con1, 96 h
Plasma = experiment: as §1; type: ADME, organism-based; design: time < 4 hr, route intraduodenal; conditions: in vivo, other, 4 h, BLD = below limit of detection; procedure, shortened: as §2
[8] = AUC in Beagle dog at 3 mg/kg by LC/MS/MS analysis; type: ADME, organism-based, Canis lupus familiaris; design: dose 3 mg/kg; conditions: plasma
[9] = Drug uptake in Sprague-Dawley rat liver at 20 mg/kg, po administered via gavage measured after 8 hrs by LC/MS/MS analysis; type: ADME, organism-based; design: dose 20 mg/kg, route oral; conditions: read-out: Drug uptake
[10] = Plasma concentration in Sprague-Dawley rat at 20 mg/kg, po administered via gavage measured after 8 hrs by LC/MS/MS analysis; type: ADME, organism-based; design: dose 20 mg/kg, route oral
[11] = Apparent terminal half life in Beagle dog at 3 mg/kg, iv by LC/MS/MS analysis; type: ADME, organism-based, Canis lupus familiaris; design: dose 3 mg/kg, route intravenous; conditions: in vivo, read-out: betat1/2(app) (converted)
[12] = Drug uptake in Sprague-Dawley rat liver at 20 mg/kg, po administered via gavage measured after 4 hrs by LC/MS/MS analysis; type: ADME, organism-based; design: dose 20 mg/kg, route oral; conditions: read-out: Drug uptake
[13] = Whole body plasma clearance in Beagle dog at 3 mg/kg, iv by LC/MS/MS analysis; type: ADME, organism-based, Canis lupus familiaris; design: dose 3 mg/kg, route intravenous
[14] = Half life in dog liver microsomes at 3 uM by LC/MS/MS analysis; type: ADME, Canis lupus familiaris
Procedure, shortened: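 Pooled liver microsomes were run in triplicate per species. Each incubation held 3 μM test compound in 0.1 M potassium phosphate pH 7.4 at 37 °C, with 0.9 mg/mL microsomal protein, 0.033 mM MgCl2 and an NADPH-regenerating system. Proteins were precipitated with two volumes of ACN containing internal standard, and supernatants were analysed by LC/MS/MS.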

[15] = AUC in Sprague-Dawley rat at 20 mg/kg, po administered via gavage by LC/MS/MS analysis; type: ADME, organism-based; design: dose 20 mg/kg, route oral; conditions: plasma
[16] = Plasma concentration in Sprague-Dawley rat at 20 mg/kg, po administered via gavage measured after 4 hrs by LC/MS/MS analysis; type: ADME, organism-based; design: dose 20 mg/kg, route oral
[17] = Drug uptake in Sprague-Dawley rat liver at 15 mg/kg, po administered via gavage measured after 24 hrs by LC/MS/MS analysis; type: ADME, organism-based; design: dose 15 mg/kg, route oral; conditions: read-out: Drug uptake
Procedure, shortened: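 Rats were dosed orally at 15 mg/kg, and liver and plasma were collected 24 h post-dose. Plasma was treated with two volumes of ACN containing internal standard. Tissue was homogenized in 2 volumes of 20% HBSS/80% ACN. Analysis was by LC/MS/MS on a C18 column at 60 °C, using an ammonium formate/formic acid water–methanol gradient, SRM detection and a 5 nM LLQ.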

[18] = Drug uptake in iv dosed Sprague-Dawley rat liver measured after 24 hrs by LC/MS/MS analysis; type: ADME, organism-based; conditions: read-out: Drug uptake

SMILES | AUC at 4 h [1] [µM·h] | CC50 [2] [nM] | bioavailability [3] [%] | AUC [4] [µM·h] | clearance [5] [mL/min/kg] | IC50 [6] [nM] | Drug uptake (Liver) [ng] | half-life [7] [h] | EC50 (Hepatitis C virus) [nM] | also measured
C=C[C@@H]1C[C@]1(NC(=O)[C@@H]1C[C@@H](Oc2nccc3c(Cl)cccc23)CN1C(=O)[C@@H](NC(=O)OC(C)(C)C)C(C)(C)C)C(=O)NS(=O)(=O)C1CC1 | 5.5 | 38000 | 6 | 2.08 | 7 | 1 | 36160 | 6.6 | 25 | 
C=C[C@@H]1C[C@]1(NC(=O)[C@@H]1C[C@@H](Oc2nccc3ccccc23)CN1C(=O)[C@@H](NC(=O)OC(C)(C)C)C(C)(C)C)C(=O)NS(=O)(=O)C1CC1 | 0.75 | > 100000 |  | 2.67 | 19 | 7 | 28094 | 2.2 | 60 | 
C=C[C@@H]1C[C@]1(NC(=O)[C@@H]1C[C@@H](Oc2nccc3cc(OC)ccc23)CN1C(=O)[C@@H](NC(=O)OC(C)(C)C)C(C)(C)C)C(=O)O |  | > 100000 |  |  |  | 247 |  |  | 2000 | AUC (Plasma): BLD; Drug uptake (Liver; BLD = below limit of detection): BLD
C=C[C@@H]1C[C@]1(NC(=O)[C@@H]1C[C@@H](Oc2cncc3cc(OC)ccc23)CN1C(=O)[C@@H](NC(=O)OC(C)(C)C)C(C)(C)C)C(=O)NS(=O)(=O)C1CC1 | 0.38 | > 100000 |  |  |  | 2 | 1205 |  | 42 | 
C=C[C@@H]1C[C@]1(NC(=O)[C@@H]1C[C@@H](Oc2cc(-c3ccccc3)nc3cc(OC)ccc23)CN1C(=O)[C@@H](NC(=O)OC(C)(C)C)C(C)(C)C)C(=O)NS(=O)(=O)C1CC1 | 0.077 |  |  | 0.577 | 55 | 1 | 7850 | 1 | 4 | AUC [8]: 2 µM·h; concentration at 8 h [9]: 600 nM; concentration at 8 h [10]: 4 nM; half-life [11]: 0.6 h; concentration at 4 h [12]: 5800 nM; clearance [13]: 16 mL/min/kg; half-life at 3 µM [14]: 2.83 h; AUC [15]: 0.73 µM·h; concentration at 4 h [16]: 580 nM
C=C[C@@H]1C[C@]1(NC(=O)[C@@H]1C[C@@H](Oc2nccc3cc(F)ccc23)CN1C(=O)[C@@H](NC(=O)OC(C)(C)C)C(C)(C)C)C(=O)NS(=O)(=O)C1CC1 | 1.46 | > 100000 |  |  |  | 87 | 69560 |  | 117 | 
C=C[C@@H]1C[C@]1(NC(=O)[C@@H]1C[C@@H](Oc2nccc3c(OC)cccc23)CN1C(=O)[C@@H](NC(=O)OC(C)(C)C)C(C)(C)C)C(=O)NS(=O)(=O)C1CC1 | 2.36 | > 100000 | 9 | 3.74 | 6 | 1 | 51260 | 2.2 | 25 | 
C=C[C@@H]1C[C@]1(NC(=O)[C@@H]1C[C@@H](Oc2ncc(OC)c3cc(OC)ccc23)CN1C(=O)[C@@H](NC(=O)OC(C)(C)C)C(C)(C)C)C(=O)NS(=O)(=O)C1CC1 |  | 45000 | 2 | 0.194 | 27 | 1 |  | 3.1 | 2 | 
CC[C@@H]1C[C@]1(NC(=O)[C@@H]1C[C@@H](Oc2nccc3cc(OC)ccc23)CN1C(=O)[C@@H](NC(=O)OC(C)(C)C)C(C)(C)C)C(=O)NS(=O)(=O)C1CC1 |  | > 100000 | 4 | 0.58 | 17 | 6 |  | 4.2 | 22 | 
C=C[C@@H]1C[C@]1(NC(=O)[C@@H]1C[C@@H](Oc2ncc(OC)c3ccccc23)CN1C(=O)[C@@H](NC(=O)OC(C)(C)C)C(C)(C)C)C(=O)NS(=O)(=O)C1CC1 | 0.28 | 76000 |  | 0.37 | 182 | 2 | 232200 | 9.8 | 19 | concentration at 24 h [17]: 4200 nM; concentration at 24 h [18]: 8000 nM
C=C[C@@H]1C[C@]1(NC(=O)[C@@H]1C[C@@H](Oc2nccc3cc(OC)ccc23)CN1C(=O)[C@@H](NC(=O)O[C@H]1CCOC1)C(C)(C)C)C(=O)NS(=O)(=O)C1CC1 |  | > 100000 | 3 | 0.13 | 49 | 9 |  | 0.67 | 70 | 
C=C[C@@H]1C[C@]1(NC(=O)[C@@H]1C[C@@H](Oc2nc(-c3ccccc3)cc3cc(OC)ccc23)CN1C(=O)[C@@H](NC(=O)OC(C)(C)C)C(C)(C)C)C(=O)NS(=O)(=O)C1CC1 | 1.11 | 13000 |  |  |  | 1 | 72910 |  | 4 | 
C=C[C@@H]1C[C@]1(NC(=O)[C@@H]1C[C@@H](Oc2nccc3cc(OC)ccc23)CN1C(=O)[C@@H](NC(=O)OC(C)(C)C)C(C)C)C(=O)NS(=O)(=O)C1CC1 |  | > 100000 | 28 | 10.5 | 7.8 | 2 |  | 2.9 | 33 | 
C=C[C@@H]1C[C@]1(NC(=O)[C@@H]1C[C@@H](Oc2ncc(C)c3ccccc23)CN1C(=O)[C@@H](NC(=O)OC(C)(C)C)C(C)(C)C)C(=O)NS(=O)(=O)C1CC1 | 0.2 | 71000 |  |  |  | 1 | 97240 |  | 50 | 
C=C[C@@H]1C[C@]1(NC(=O)[C@@H]1C[C@@H](Oc2ncnc3cc(OC)ccc23)CN1C(=O)[C@@H](NC(=O)OC(C)(C)C)C(C)(C)C)C(=O)NS(=O)(=O)C1CC1 | 0.11 | > 100000 |  |  |  | 2 | 2319 |  | 18 | 
